Laboratory results as given in ChEMBL document CHEMBL1137906, “Microwave assisted synthesis of 2-(4-substituted piperazin-1-yl)-1,8-naphthyridine-3-carbonitrile as a new class of serotonin 5-HT3 receptor antagonists” (Bioorg Med Chem Lett, 2004).

Test: Antagonism of 2-methyl-5-HT effect on 5-hydroxytryptamine 3 receptor in isolated guinea pig ileum
Assay type: functional, tissue-based
Conditions: Cavia porcellus, read-out: pA2 (converted)
Method in brief: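 Longitudinal muscle-myenteric plexus strip from guinea pig ileum, prepared by a literature method. Equilibrated 30 min at 500 mg resting tension in Tyrode solution, ca. 37°C, constant aeration. Agonist 2-methyl-5-HT added noncumulatively at 15 min intervals; antagonism of its contractile response measured. Values are means of three separate experiments.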
Molecule `N#Cc1cc2cccnc2nc1N1CCN(c2ccccc2)CC1` has a Kb of 2000 nM.
`Cc1nccn1CC1CCc2c(c3ccccc3n2C)C1=O` (configuration not stated) [ONDANSETRON] gave a Kb of 126 nM.
`COc1cccc(N2CCN(c3nc4ncccc4cc3C#N)CC2)c1` gave a Kb of 1000 nM.
Work on `COc1ccccc1N1CCN(c2nc3ncccc3cc2C#N)CC1` yielded a Kb of 3980 nM.
`N#Cc1cc2cccnc2nc1N1CCN(c2ccc([N+](=O)[O-])cc2)CC1` gave a Kb of 158000 nM.
`COc1ccc(N2CCN(c3nc4ncccc4cc3C#N)CC2)cc1` gave a Kb of 12600 nM.
Work on `N#Cc1cc2cccnc2nc1N1CCN(Cc2ccccc2)CC1` yielded a Kb of 7940 nM.
Work on `N#Cc1cc2cccnc2nc1N1CCNCC1` yielded a Kb of 316 nM.
`N#Cc1cc2cccnc2nc1N1CCN(c2ccccn2)CC1` gave a Kb of 126000 nM.
`C=CCN1CCN(c2nc3ncccc3cc2C#N)CC1` showed a Kb of 6.31 nM.
`CCN1CCN(c2nc3ncccc3cc2C#N)CC1` showed a Kb of 79.4 nM.
Molecule `CN1CCN(c2nc3ncccc3cc2C#N)CC1` has a Kb of 39.8 nM.
